Ten molecules from ChEMBL document CHEMBL4680370, “Discovery of Novel Small-Molecule FAK Activators Promoting Mucosal Healing” (ACS Med Chem Lett, 2021) can be followed below.

One data set has as its system Caco-2. The experiment in a line: Induction of wound closure in human Caco-2 cells at 10 nM in presence of hydroxyurea measured upto 24 hrs by inverted light microscopy based wound healing assay. The class given is functional, cell-based. The conditions noted are these: time hrs <=24.
For data set [1], the target named is Focal adhesion kinase 1 (Homo sapiens) (UniProt Q05397). The experiment in a line: Activation of FAK in human Caco-2 cells assessed as increase in FAK Tyr397 phosphorylation at 10 nM incubated for 1 hr by Western blot analysis. The class given is cell-based. The conditions noted are these: filed as activator. A digest of the protocol: (§1)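 Caco-2 cells were exposed to compound at 10 nM, with DMSO vehicle as control. At least eight separate experiments were run and the data pooled, reported as mean ± standard error.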
Chain of Focal adhesion kinase 1 (Homo sapiens) (Q05397 2-1052 limits assumed): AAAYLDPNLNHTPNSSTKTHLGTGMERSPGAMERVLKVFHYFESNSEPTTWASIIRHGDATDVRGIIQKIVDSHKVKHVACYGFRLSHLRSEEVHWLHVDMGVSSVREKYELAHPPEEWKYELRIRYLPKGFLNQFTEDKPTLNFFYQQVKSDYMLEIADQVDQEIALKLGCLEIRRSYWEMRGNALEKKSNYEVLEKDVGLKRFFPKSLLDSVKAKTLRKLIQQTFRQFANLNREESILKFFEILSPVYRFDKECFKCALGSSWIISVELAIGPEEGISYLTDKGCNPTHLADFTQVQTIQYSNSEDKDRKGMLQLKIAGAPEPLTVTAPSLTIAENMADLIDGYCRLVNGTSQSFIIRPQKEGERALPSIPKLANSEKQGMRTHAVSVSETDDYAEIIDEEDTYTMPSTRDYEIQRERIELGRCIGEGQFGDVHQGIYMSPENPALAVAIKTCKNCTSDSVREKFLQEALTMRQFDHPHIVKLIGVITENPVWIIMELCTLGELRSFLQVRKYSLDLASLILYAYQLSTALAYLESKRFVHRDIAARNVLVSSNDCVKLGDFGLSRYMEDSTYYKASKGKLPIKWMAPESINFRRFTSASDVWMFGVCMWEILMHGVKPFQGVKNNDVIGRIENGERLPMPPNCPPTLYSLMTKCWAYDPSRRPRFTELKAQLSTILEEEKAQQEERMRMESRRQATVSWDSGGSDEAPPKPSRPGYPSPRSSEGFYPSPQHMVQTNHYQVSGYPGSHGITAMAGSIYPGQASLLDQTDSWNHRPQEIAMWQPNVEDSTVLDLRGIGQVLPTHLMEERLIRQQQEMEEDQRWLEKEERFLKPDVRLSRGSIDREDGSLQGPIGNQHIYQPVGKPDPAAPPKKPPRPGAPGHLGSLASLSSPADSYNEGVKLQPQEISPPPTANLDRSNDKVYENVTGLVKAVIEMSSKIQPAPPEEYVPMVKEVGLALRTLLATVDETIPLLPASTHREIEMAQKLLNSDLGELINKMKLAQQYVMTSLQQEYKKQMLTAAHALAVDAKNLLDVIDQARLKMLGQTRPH

Data set [2] has the same target. In words: Activation of FAK in human Caco-2 cells assessed as increase in FAK Tyr397 phosphorylation incubated for 1 hr by Western blot analysis. The class given is cell-based. Particulars: filed as activator, dose 10-1000 nM.
For data set [3] the target is unchanged. The experiment in a line: Activation of FAK in human Caco-2 cells assessed as fold increase in FAK Tyr397 phosphorylation at 10 nM incubated for 1 hr by Western blot analysis relative to control. It counts as cell-based. Particulars: filed as activator. A digest of the protocol:
as §1

The test system of a further data set is Mus musculus. In words: Antiinflammatory activity against ischemic jejunal ulcer C57BL/6J mouse model assessed as ulcer area at 900 ug/kg, ip administered for every 6 hrs for 3 days and measured on day 4 by imaging analysis (reference value: 3.26 +/- 0.47 mm2). The conditions noted are these: dose 900 µg/kg; time 4 day.
The nature of data set [4]: Toxicity in C57BL/6 mouse assessed as body weight at 900 ug/kg, ip administered for every 6 hrs for 3 days and measured on day 4 (reference value: 9.16 +/- 0.62 %). It counts as organism-based. The conditions noted are these: in vivo, 0.9 mg/kg, dose 900 µg/kg.
Data set [5] can be described thus: Tmax in C57BL/6 mouse at 900 ug/kg, ip measured upto 12 hrs by LC-MS/MS analysis. It counts as ADME, organism-based. The conditions noted are these: in vivo, 0.9 mg/kg, dose 900 µg/kg. Put shortly:
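Single intraperitoneal dose of 900 μg/kg in C57BL/6 mice. Compound was first dissolved in DMSO, then diluted in 100 μL normal saline (final DMSO 2.5% in the injected solution). Plasma concentration was followed over time after dosing.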

Several values for one entry are separate records, joined by “and”; a condition that tells them apart may be missing. Equal entries are not always repeated. Activity calls are given as the source filed them. The calls are words filed in the database; no cut-off is given here.

As to `COc1ccc(C(CNC(=O)Nc2cc(C(F)(F)F)ccc2N2CCOCC2)N(C)C)cc1` (centres undefined), the result (in the data set with Caco-2; in data set [1]) was Active. Moreover, the Activity entry in data set [2] is “Dose-dependent effect”. Further, the fold change (FC) in data set [3] was 1.4.

Take `CN1CCN(c2ccc(C(F)(F)F)cc2NC(=O)N2CCCC2c2ccncc2)CC1` (centres undefined): the fold change (FC) in data set [3] amounted to 0.9.

Turning to `O=C(Nc1ccccc1N1CCOCC1)N1CCCC1c1ccncc1` (centres undefined), the fold change (FC) in data set [3] is 1.1.

`O=C(Nc1cc(C(F)(F)F)ccc1N1CCOCC1)N1CCCC1c1ccncc1` (centres undefined): the Activity in the data set with Mus musculus was 1.57 mm2; in data set [4] it was 6.33%; in data set [2], “Dose-dependent effect”. Besides, the outcome (with Caco-2; in data set [1]) was Active. The fold change (FC) in data set [3] was 1.5 and 1. Also, in data set [5], the Tmax worked out at 1 h.

`O=C(Nc1cc(C(F)(F)F)ccc1N1CCOCC1)N1CCCC1c1ccc(O)cc1` (centres undefined): the fold change (FC) in data set [3] amounted to 1.1.

As to `O=C(Nc1cc(C(F)(F)F)ccc1N1CCOCC1)N1CCCC1C1CCCCC1` (centres undefined), the outcome (with Caco-2; in data set [1]) was Active. For the same molecule, the Activity result in data set [2] was “Dose-dependent effect”.

`CN(C)C(CNC(=O)Nc1cc(C(F)(F)F)ccc1N1CCOCC1)c1ccccc1` (centres undefined): in data set [3], the fold change (FC) amounted to 1.

For `O=C(Nc1cc(C(F)(F)F)ccc1N1CCOCC1)N1CCCC1c1ccccc1` (centres undefined), the result (in the data set with Caco-2; in data set [1]) was Active. In addition, in data set [2], the Activity entry was “Dose-dependent effect”. In addition, the fold change (FC) in data set [3] stood at 1.4.

Turning to `O=C(Nc1cc(C(F)(F)F)ccc1N1CCS(=O)(=O)CC1)N1CCCC1c1ccncc1` (centres undefined), the fold change (FC) in data set [3] was 1.

Regarding `CC1CN(c2ccc(C(F)(F)F)cc2NC(=O)N2CCCC2c2ccncc2)CC(C)O1` (centres undefined), the fold change (FC) in data set [3] was found to be 1.
